Our source for the yeast fitness values is the RNAGym collection of RNA variant scans (doi:10.1126/science.aae0568).

B1: tRNA (parent)
chain: GUUCCGUUGGCGUAAUGGUAACGCGUCUCCCUCCUAAGGAGAAGACUGCGGGUUCGAGUCCCGUACGGAACG

This sample holds only a part of the variants without activity. Some results are limits rather than exact numbers.

Variants of B1 are the subject of the data set. The experiment in a line: yeast fitness relative to wild type (ratio to wild type); higher = fitter; tRNA-Arg(CCU), competitive growth, 37 C, YPD. The method, boiled down: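 A pool of Saccharomyces cerevisiae strains, each with a tRNA-Arg(CCU) gene variant at the native genomic locus, was competed in YPD at 37°C for 24 hours across six parallel replicates. The variants had been chemically synthesised at a 3% per-site mutation rate over 69 sites, and gene amplicons before and after competition were read by 100-nucleotide paired-end sequencing. Darwinian fitness relative to wild type rested on changes in genotype frequencies. Genotypes required ≥ 100 starting reads, and estimates < 0.5 were set to 0.5.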
Take GUUCCGAAGGGGUAAUGGUAACGCGUCUCCCUCCUAAGGAGAAGACUGCGGGUUCAAGUCCCGUACGGUACG: the yeast fitness stood at 0.548.

Take GUUCCGAUGCCGUAAUGGUAACGCGUCUCCCUCCUAAGGAAAAGACUGCGGGUUCGAGUCCCGUACGGAACG: the yeast fitness was not above 0.5. On to GUUCCGAGGGCGUAAUGGUAAUGCGUCUCUCUCCUAAGGAGGAGACUGCGGGUUCGAGUCACGUACGGAACG, for which the yeast fitness is not above 0.5. GUUCCGAUGGCGUAAUAGUAACGCGUCUCCCUCCUAAGGAGAAGACUGCGGGUUCGAGACCCGUACGGAACG: the yeast fitness is not above 0.5. Consider GUUCCGAUGGCGUAAUGGUAACACGUCUCCCUCCUAAGGAGAAGACUGCGGGUUAGAGUCACGUACGGAACG, for which the yeast fitness was not above 0.5. To GUUCCGAUGGCCUAAUGGUAACGCGUGUCCAUCCUAAGGAGAAGAAUGCGGGUUCGAGUCCGGUACGGAACG belongs not above 0.5; to GUUCCGAUGGCGUAAUGGGAUCGCGUCUCCCUCCUAAGGAGAAGACUGCGGGUUCGAGUCCCGUACAGAACG, not above 0.5; to GUUCCGAUGGCGUAACGGUAACAUGUCUCCCUCCAAAGGAGAAGACUGCGGGUUCGAGUACCGUACGGCACG, not above 0.5.

In the case of GUUCCGAUGGCGUAAUGGUAACGCGUCUCCCUCCUAAGGAGAACACUGCGGGUUCGAGUCAUGUAUGGAACG, the yeast fitness was not above 0.5. On to GUUCCGAUGGCGUAAUGGUAACACGUCUCCCUCCUAAGGAGAAGACUGCGGGUUCGAGUCCCGUACGUAACG, for which the yeast fitness is not above 0.5.

As to GUUCCGAUGGCGUAAUGGUAACGCGUCUCCCUCCUAAGGAGAAGACUGCGGGUACGAGUCCCGUACGGAACG, the yeast fitness was 0.506. For the variant GUUCCGAAGGCGUAAUGGUAACGCGUCUCCCUCCUAAGGAAAAGACUGCGGGUUCGAGUCCCGUACGGAUCG, the yeast fitness is not above 0.5.

In the case of GUUCCGACGGCGUAAUAGUAACGCGUGUUCCCCCUAAGGAGACGACUGCGGAUUCGAGUCCCGUACGGAACG, the yeast fitness is not above 0.5. Turning to GUUCCGAUGGCGUAAUGGUAACGCGUCUCCCUCCUAAGGAGAAGACUGCGGGUUCGAGUCCCGCACGGAACG, the yeast fitness is 0.829.

GUUCCGAUGGCGUAAUGGUAACGCGUCUCCCUCCUAAGGAGAAGACUGCGGGUUCGAAUCCCGUACGGAACG: the yeast fitness worked out at 0.635. GUUCCGAUGGCGUAAUGGUAACGCGUCUCCCUCCUAAGGAGAAGACUGCAGGUUCGAGUCCUGUACGGCACG: the yeast fitness worked out at 0.614. For the variant GUUCCGACAGCGUAAUGGUAACGCGUCUCCCUUCUAAGGAGAAGACUGCGGGUUCGAGUCCCGUACGGAACG, the yeast fitness is not above 0.5. To GUUCCGAGGGCGUAAUGGUAACGCGUCUCCCUCCUUAGGAGAUGACUGCGGGUUCGAGUCCCGUACGGAACG belongs not above 0.5. For the variant GUUCCGAUGGCGUAAUGGUAACCCGUCUCCCUCCUAAGGAGAAGGCUGCGGGUUCGAGUGCCGUACGGAACG, the yeast fitness is not above 0.5. As for GUUCCGACGGCGUAAUAGUAACGCGUGUUCCUCCUAAGGAGACGACUGCGGAUUCGAGUCCCGUACGGAACG, the yeast fitness was not above 0.5. In the case of GUUCCGAUGGCGUAAUGGUAACGCGUCUCCCUCCUAAAGAGUAGACUGCGAGGUCGAGUGCCGUACGGAACG, the yeast fitness was not above 0.5. With GUUCCGAUGGCGUAAUGGUAACGCGUCUCCCUCCUAAGAAGAAGGCGGCGGGUUCGAGUCCCGUACGGAACG, the yeast fitness turned out to be 0.623.

As to GUUCCGAUGGCGUAACGGUAACGCGUCUCCCUCCUAAGGAGAAGACUGCGGGUUCGAGUCCCGUACGGAACG, the yeast fitness came to 0.751. Take GUUCCGAUGGCGUAAUGGUAACCCGUCUCCCUCCUAAGGAGAAGAGUGCGCGAUCGAGUCCCGUACGGAACG: the yeast fitness was not above 0.5. The value for GUUCCGAUGGCGUAAUGGUAACGCGUCUCCCACCUAAGGAGAAGACUGCGGGUUCGAGUCGCGUACGGAACG was not above 0.5.

Take GUUCCGAGGGCGUAAUGGUAACGCGUCUCGCUCCUAAGGAGAAGACUGCGGGUUCGAGUCCCGUAUGGAACG: the yeast fitness is not above 0.5.

As to GUUCCGAAGCCGUAAUGGUAACGCGUGUCCCUCGUAAGGAGGAGACUGCGGGUUUGAGUCCCGUACGGAACG, the yeast fitness is not above 0.5.

Turning to GUUCCGAUGGCGUAACGGUAUCGCGACUCCCUCCUAAGGAGAAGAUUGCGGGUUCGAGUCCCGUACGGAACG, the yeast fitness is 0.681. To GUUCCGAAGGCGUAAUGGUAACGCAUCUCCCUCCUAAGGCGAAGACUGCGGGUUCGAGUUCCGUACGGAACG belongs not above 0.5; to GUUCCGAUGGCAUAAUGGUAACGCGUCUCCCUCCUAAGGAGAAGACUGCGGGUUCGAGUCCCGUACGGAACG, 0.783. As for GUUCCGAUGGCGUAAUGGUAACGCGUCUCCCUCCUAAGGAAAAGACUGCGGGUUCGAGUCCCGUACGGAACG, the yeast fitness was 0.634. For GUUCCGAUGGCCUAAUGGUAACGCGUGUCCAUCCUAAGGAGAAGAAUGCGGGUUCGAGUCCCGUACGGAACG, the yeast fitness is not above 0.5. The value for GUUCCGAUGGCGUAAUGGUAACGCGUCUCCCUCCUAAGGAGAAGACUGCGGGAUCGAGUCCCGUACGGCACG was 0.545. In the case of GUUCCGAUGUCGUAAUGGUAACGCGUCUCCCUCCUAAGGAGAAGACUGCGGGUUCGAGUCCCGUACGGAACG, the yeast fitness was 0.614. Turning to GUUCCGAUGGCGUAAUGGUAACGCGUCUCCCUCCCAAGGAGGAGACUGCGGGUUCGAGUUCCGUACGGAACG, the yeast fitness turned out to be 0.561.

Turning to GUUCCGAUGGCGUAAUGGUAACGCGUCUCCCUCCUAAGGAGAAGACUGCCGGUUCGCGUCUCGUACGGAACG, the yeast fitness was not above 0.5. The value for GUUCCGAUGGCCUAAUGGUAACGCGUCUCCCUCCUAAGGAGAAGACUGCGGGUUCGCGUCCCGUACGGAACG was not above 0.5; that for GUUCCGAUGGCGUAAUGGAAACGCGUCUCCCUCCUAAGGAGAAGACUGCGGGUUCGAGUCCCGUACGGCACG was 0.502.
